Laboratory results as given in ChEMBL document CHEMBL3580602, “Iminolactones from Schizophyllum commune” (J Nat Prod, 2015).
The source made the active and inactive calls. The rule behind the calls is not given here.

Tests used:
EL4 [1] = assay: Cytotoxicity against mouse EL4 cells assessed as growth inhibition after 48 hrs by sulforhodamine B assay; format: functional, cell-based; conditions: EL4, 48 h
In short: (§1)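 Cancer lines sourced from the National Cancer Institute and run in a high-flux anticancer screen. Cells were exposed to the test compound over a range of concentrations at 37 °C for 48 h. IC50 is reported as the mean of four experiments, with thapsigargin, methotrexate and paclitaxel as positive controls.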

[2] = Cytotoxicity against mouse McCoy cells assessed as growth inhibition at 1230 uM relative to control; format: cell-based; conditions: read-out: GI
PC-3 [3] = assay: Cytotoxicity against human PC3 cells assessed as growth inhibition after 48 hrs by sulforhodamine B assay; format: functional, cell-based; conditions: PC-3, 48 h; in short: as §1
[4] = Cytotoxicity against human MCF10A cells assessed as growth inhibition; format: cell-based; conditions: MCF-10A
MCF7 [5] = assay: Cytotoxicity against human MCF7 cells assessed as growth inhibition after 48 hrs by sulforhodamine B assay; format: functional, cell-based; conditions: MCF7, 48 h; in short: as §1
[6] = Cytotoxicity against human MCF10A cells assessed as growth inhibition at 1230 uM relative to control; format: cell-based, MCF-10A; conditions: read-out: GI
[7] = Cytotoxicity against mouse McCoy cells assessed as growth inhibition; format: cell-based
EL4 [8] = assay: Cytotoxicity against mouse EL4 cells up to 200 uM after 48 hrs by sulforhodamine B assay; format: functional, cell-based; in short: as §1
MCF7 [9] = assay: Cytotoxicity against human MCF7 cells up to 200 uM after 48 hrs by sulforhodamine B assay; format: functional, cell-based; in short: as §1
PC-3 [10] = assay: Cytotoxicity against human PC3 cells up to 200 uM after 48 hrs by sulforhodamine B assay; format: functional, cell-based; in short: as §1
[11] = Cytotoxicity against mouse McCoy cells up to 200 uM; format: cell-based
[12] = Cytotoxicity against human MCF10A cells up to 200 uM; format: cell-based; conditions: mcf-10a

Row | SMILES | IC50 (EL4 [1]) | inhibition at 1230 µM [2] | IC50 (PC-3 [3]) | IC50 [4] | IC50 (MCF7 [5]) | inhibition at 1230 µM [6] | IC50 [7] | Activity (EL4 [8]) | Activity (MCF7 [9]) | Activity (PC-3 [10]) | Activity [11] | Activity [12]
1 | CN(Cc1cnc2nc(N)nc(N)c2n1)c1ccc(C(=O)N[C@@H](CCC(=O)O)C(=O)O)cc1 [METHOTREXATE] | 5.1 µM | – | – | – | – | – | – | – | – | – | – | –
2 | CC1(C)C[C@@H]2OC(=O)[C@H](Cc3ccccc3)N=C2[C@@]23C(=O)OC4OCC(=CC[C@@H]12)[C@H]43 (stereo partly specified) | 3.7 µM | 30% | 14.7 µM | > 1230 µM | 4.9 µM | 22% | > 1230 µM | – | – | – | – | –
3 | CC1(C)C[C@@H]2OC(=O)[C@@H](Cc3ccccc3)N=C2[C@@]23C(=O)OC4OCC(=CC[C@@H]12)[C@H]43 (stereo partly specified) | – | – | – | – | – | – | – | inactive | inactive | inactive | Non-toxic | Non-toxic
4 | CC(=O)O[C@H]1C(=O)[C@@]2(C)[C@H]([C@H](OC(=O)c3ccccc3)[C@]3(O)C[C@H](OC(=O)[C@H](O)[C@@H](NC(=O)c4ccccc4)c4ccccc4)C(C)=C1C3(C)C)[C@]1(OC(C)=O)CO[C@@H]1C[C@@H]2O [PACLITAXEL] | 1.7 µM | – | – | – | – | – | – | – | – | – | – | –
5 | C/C=C(/C)C(=O)O[C@H]1C(C)=C2[C@H]([C@@H]1OC(=O)CCCCCCC)[C@@](C)(OC(C)=O)C[C@H](OC(=O)CCC)[C@@]1(O)[C@H]2OC(=O)[C@@]1(C)O [THAPSIGARGIN] | 1.4 µM | – | 2.4 µM | 2.4 µM | 2.7 µM | – | 2 µM | – | – | – | – | –
6 | CC1(C)C[C@@H]2OC(=O)[C@H](Cc3c[nH]c4ccccc34)N=C2[C@@]23C(=O)OC4OCC(=CC[C@@H]12)[C@H]43 (stereo partly specified) | 4 µM | 41% | 13.4 µM | > 1230 µM | 6.7 µM | 20% | > 1230 µM | – | – | – | – | –
